Legend:
[1] = tested on: Human immunodeficiency virus; assay: Inhibitory concentration against protease inhibitor-resistant mutant Human immuno deficiency virus (EP13) was determined in an MT-4 cell line; conditions: Human immunodeficiency virus 1, MT4
[2] = tested on: Human immunodeficiency virus; assay: Inhibitory concentration against protease inhibitor-resistant mutant Human immuno deficiency virus (D545701) was determined in an MT-4 cell line; conditions: Human immunodeficiency virus 1, MT4
[3] = tested on: Human immunodeficiency virus; assay: Inhibitory concentration against wild type Human immuno deficiency virus (HXB2) was determined in an MT-4 cell line; format: functional, organism-based; conditions: Human immunodeficiency virus 1, MT4
Canis lupus familiaris [4] = assay: Bioavailability in dog at 0.5 mg/kg dose co-administered with 4.0 mg/kg ritonavir; format: functional, organism-based
How it was run: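 Ritonavir-boosted bioavailability was calculated as the oral AUC with co-administered ritonavir divided by the IV AUC without ritonavir.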

Rattus norvegicus [5] = assay: Clearance in rats at 1.0 mg/kg iv dose; format: functional, organism-based; design: dose 1 mg/kg
Rattus norvegicus [6] = assay: Bioavailability of the compound in rat was determined; Dose at 1.0 mg/kg; format: functional, organism-based
Canis lupus familiaris [7] = assay: Clearance in dogs at 0.5 mg/kg iv dose; format: functional, organism-based; design: dose 0.5 mg/kg
Canis lupus familiaris [8] = assay: Bioavailability in dog at 0.5 mg/kg dose; format: functional, organism-based
Canis lupus familiaris [9] = assay: Half life in dogs at 0.5 mg/kg iv dose co-administered with ritonavir 4.0 mg/kg; format: functional, organism-based
Rattus norvegicus [10] = assay: Half life in rat was determined at a dose 1.0 mg/kg; format: functional, organism-based; design: dose 1 mg/kg
Canis lupus familiaris [11] = assay: Half life in dogs at 0.5 mg/kg iv dose; format: functional, organism-based; design: dose 0.5 mg/kg
Rattus norvegicus [12] = assay: Bioavailability in rats at 1.0 mg/kg iv dose; format: functional, organism-based
Canis lupus familiaris [13] = assay: Clearance in dogs at 0.5 mg/kg dose; format: functional, organism-based; design: dose 0.5 mg/kg

Row | IC50 [1] [µM] | IC50 [2] [µM] | IC50 [3] [µM] | Structure (SMILES) | also measured
1 | 0.013 | 0.016 | 0.039 | CC(=O)NCCCCOc1ccc(C[C@H](NC(=O)O[C@H]2CO[C@H]3OCC[C@H]32)[C@H](O)CN(CC(C)C)S(=O)(=O)c2ccc3c(c2)OCO3)cc1 | 
2 | 0.018 | 0.02 | 0.057 | CC(=O)NCCCOc1ccc(C[C@H](NC(=O)O[C@H]2CO[C@H]3OCC[C@H]32)[C@H](O)CN(CC(C)C)S(=O)(=O)c2ccc3c(c2)OCO3)cc1 | 
3 | 0.011 | 0.011 | 0.025 | CC(C)CN(C[C@@H](O)[C@H](Cc1ccc(OCCCNC(=O)N(C)C)cc1)NC(=O)O[C@H]1CO[C@H]2OCC[C@H]21)S(=O)(=O)c1ccc2c(c1)OCO2 | 
4 | 0.44 | > 1 | 0.13 | CC(C)CN(C[C@@H](O)[C@H](Cc1ccccc1)NC(=O)O[C@H]1CCOC1)S(=O)(=O)c1ccc(N)cc1 [AMPRENAVIR] | 
5 | 0.4 | > 1 | 0.04 | Cc1cccc(C)c1OCC(=O)N[C@@H](Cc1ccccc1)[C@@H](O)C[C@H](Cc1ccccc1)NC(=O)[C@H](C(C)C)N1CCCNC1=O [LOPINAVIR] | 
6 | 0.05 | 0.065 | 0.067 | CC(C)CN(C[C@@H](O)[C@H](Cc1ccc(OCCCN)cc1)NC(=O)O[C@H]1CO[C@H]2OCC[C@H]21)S(=O)(=O)c1ccc2c(c1)OCO2 | 
7 | 0.45 | > 1 | 0.32 | Cc1c(O)cccc1C(=O)N[C@@H](CSc1ccccc1)[C@H](O)CN1C[C@H]2CCCC[C@H]2C[C@H]1C(=O)NC(C)(C)C [NELFINAVIR] | 
8 | 0.0029 | 0.0071 | 0.003 | COC(=O)NCCOc1ccc(C[C@H](NC(=O)O[C@H]2CO[C@H]3OCC[C@H]32)[C@H](O)CN(CC(C)C)S(=O)(=O)c2ccc3c(c2)OCO3)cc1 | bioavailability (Canis lupus familiaris [4]): 33%; CL (mL.min-1.kg-1) (Rattus norvegicus [5]): 0.917; bioavailability (Rattus norvegicus [6]): 1%; CL (mL.min-1.kg-1) (Canis lupus familiaris [7]): 1.13; bioavailability (Canis lupus familiaris [8]): 0%; T1/2 (Canis lupus familiaris [9]): 36 min; T1/2 (Rattus norvegicus [10]): 96 min
9 | 0.022 | 0.032 | 0.065 | CC(C)CN(C[C@@H](O)[C@H](Cc1ccc(OCCCCNC(=O)N(C)C)cc1)NC(=O)O[C@H]1CO[C@H]2OCC[C@H]21)S(=O)(=O)c1ccc2c(c1)OCO2 | 
10 | 0.15 | 0.13 | 0.18 | CC(C)CN(C[C@@H](O)[C@H](Cc1ccc(OCCN)cc1)NC(=O)O[C@H]1CO[C@H]2OCC[C@H]21)S(=O)(=O)c1ccc2c(c1)OCO2 | 
11 | 0.0026 | 0.0066 | 0.0026 | COC(=O)NCCCCOc1ccc(C[C@H](NC(=O)O[C@H]2CO[C@H]3OCC[C@H]32)[C@H](O)CN(CC(C)C)S(=O)(=O)c2ccc3c(c2)OCO3)cc1 | 
12 | 0.0059 | 0.0092 | 0.015 | CC(C)CN(C[C@@H](O)[C@H](Cc1ccc(OCCCCNS(C)(=O)=O)cc1)NC(=O)O[C@H]1CO[C@H]2OCC[C@H]21)S(=O)(=O)c1ccc2c(c1)OCO2 | 
13 | 0.014 | 0.028 | 0.015 | CC(C)CN(C[C@@H](O)[C@H](Cc1ccc(OCCCCN)cc1)NC(=O)O[C@H]1CO[C@H]2OCC[C@H]21)S(=O)(=O)c1ccc2c(c1)OCO2 | 
14 | 0.0026 | 0.0071 | 0.0028 | COC(=O)NCCCOc1ccc(C[C@H](NC(=O)O[C@H]2CO[C@H]3OCC[C@H]32)[C@H](O)CN(CC(C)C)S(=O)(=O)c2ccc3c(c2)OCO3)cc1 | T1/2 (Canis lupus familiaris [11]): 66 min; bioavailability (Rattus norvegicus [12]): 3%; CL (mL.min-1.kg-1) (Rattus norvegicus [5]): 0.717; CL (mL.min-1.kg-1) (Canis lupus familiaris [13]): 0.5; bioavailability (Canis lupus familiaris [8]): 1%; T1/2 (Rattus norvegicus [10]): 12 min
15 | 0.019 | 0.015 | 0.0022 | COC(=O)NCCCCC(C)(C)CN(C[C@@H](O)[C@H](Cc1ccccc1)NC(=O)O[C@H]1CO[C@H]2OCC[C@H]21)S(=O)(=O)c1ccc2c(c1)OCO2 | 
16 | 0.33 | 0.44 | 0.05 | CC(C)(C)NC(=O)[C@@H]1CN(Cc2cccnc2)CCN1C[C@@H](O)C[C@@H](Cc1ccccc1)C(=O)N[C@H]1c2ccccc2C[C@H]1O [INDINAVIR] | 
17 | 0.131 | 0.13 | 0.2 | CNC(=O)NCCOc1ccc(C[C@H](NC(=O)O[C@H]2CO[C@H]3OCC[C@H]32)[C@H](O)CN(CC(C)C)S(=O)(=O)c2ccc3c(c2)OCO3)cc1 | 
18 | 0.026 | 0.022 | 0.06 | CNC(=O)NCCCCOc1ccc(C[C@H](NC(=O)O[C@H]2CO[C@H]3OCC[C@H]32)[C@H](O)CN(CC(C)C)S(=O)(=O)c2ccc3c(c2)OCO3)cc1 | 
19 | 0.02 | 0.021 | 0.041 | CC(C)CN(C[C@@H](O)[C@H](Cc1ccc(OCCCNS(C)(=O)=O)cc1)NC(=O)O[C@H]1CO[C@H]2OCC[C@H]21)S(=O)(=O)c1ccc2c(c1)OCO2 | 
20 | 0.0091 | 0.02 | 0.062 | CC(C)CN(C[C@@H](O)[C@H](Cc1ccc(OCCNS(C)(=O)=O)cc1)NC(=O)O[C@H]1CO[C@H]2OCC[C@H]21)S(=O)(=O)c1ccc2c(c1)OCO2 | 
21 | 0.052 | 0.053 | 0.14 | CC(=O)NCCOc1ccc(C[C@H](NC(=O)O[C@H]2CO[C@H]3OCC[C@H]32)[C@H](O)CN(CC(C)C)S(=O)(=O)c2ccc3c(c2)OCO3)cc1 | 
22 | 0.093 | 0.07 | 0.025 | COC(=O)N[C@H](C(=O)N[C@@H](Cc1ccccc1)[C@@H](O)CN(Cc1ccc(-c2ccccn2)cc1)NC(=O)[C@@H](NC(=O)OC)C(C)(C)C)C(C)(C)C [ATAZANAVIR] | 
23 | 0.0091 | 0.011 | 0.037 | CC(C)CN(C[C@@H](O)[C@H](Cc1ccc(OCCNC(=O)N(C)C)cc1)NC(=O)O[C@H]1CO[C@H]2OCC[C@H]21)S(=O)(=O)c1ccc2c(c1)OCO2 | 
24 | 0.056 | 0.043 | 0.119 | CNC(=O)NCCCOc1ccc(C[C@H](NC(=O)O[C@H]2CO[C@H]3OCC[C@H]32)[C@H](O)CN(CC(C)C)S(=O)(=O)c2ccc3c(c2)OCO3)cc1 | 

Reference: ChEMBL document CHEMBL1140366, “Novel P1 chain-extended HIV protease inhibitors possessing potent anti-HIV activity and remarkable inverse antiviral resistance profiles” (Bioorg Med Chem Lett, 2005)
